High-throughput results from PubChem.
Only some compounds are listed: those with a hit (about 0.95% of all), similar ones and a draw of the others.
CAL PDZ FP-1 – CAL PDZ peptide-binding inhibitors, primary screen, biochemical, fluorescence polarization, Cer-tagged CAL PDZ, HTS; inhibition, % at 20 µM; purified CAL PDZ, TMR-peptide fluorescence polarization, 1 h; 0.02% of 330,000 active;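 active = highest replicate inhibition of at least 40%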
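material = purified tagged CAL PDZ domain construct (CerCALP) | compound dosing = 20 µM, one dose | times = 1 h at RT | measured by = fluorescence polarization from S- and P-plane intensities, G-factor corrected | read-out = inhibition from polarization loss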
PvdQ acylase – P. aeruginosa PvdQ acylase inhibitors, primary screen, biochemical, fluorescence, plate reader and imaging, single point | 0.063% of 340,000 active | AID 488965, 2010 | PvdQ acylase [Pseudomonas aeruginosa LESB58] | purified PvdQ acylase | inhibition, % at 10 µM; in the data active = inhibition above about 30%, passing the limit was not always enough
CAL PDZ FP-2 – untagged CAL PDZ binding inhibitors, primary screen, biochemical, fluorescence polarization, HTS; purified CAL PDZ, TMR-peptide fluorescence polarization, 1 h; 0.92% of 300,000 active; inhibition, % at 24.9 µM;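 active = mean inhibition of at least 30% with at least half of replicates also reaching 30%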
miR-122 sensor – miR-122 Renilla sensor signal increase in Huh7, primary screen, miR-122 inhibitor project, cell-based, single point, plate reader; 0.3% of 340,000 active; Huh7 miR-122 Renilla luciferase sensor, 48 h; neutral wells = 0, positive control = 100; activation (reporter increase), % at 12.5 µM; AID 602342, 2012;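 active = mean replicate activation score at least 90 and every replicate individually at or above 90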;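 note: higher luciferase means less miR-122 activity so hits act as miR-122 inhibitors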
Numbers stand for hits; – = inactive; · = no result shown; [ ] = dose if it differs, or a comment.

SMILES | CAL PDZ FP-1 | PvdQ acylase | CAL PDZ FP-2 | miR-122 sensor
CN(C)S(=O)(=O)c1ccc(NC(=O)C2CC(=O)N(Cc3ccccc3)C2)cc1 (stereo not given) | – | – | – | ·
COc1ccc(C(=O)N2CCN(S(=O)(=O)c3ccccc3)CC2)c(OC)c1 | – | – | – | –
COc1cccc(C(=O)NCCS(=O)(=O)N2CCc3ccccc3C2)c1 | – | – | – | –
COC(=O)CCCCCCCCCC[N+]1(C)CCCCC1 | – | – | – | –
COc1ccc(OCCC(=O)OCC(=O)NCc2ccc(F)cc2)cc1 | – | – | 46.5 | ·
CCN(CC)C(=O)CSc1nc2cc3c(cc2c(=O)n1Cc1ccc2c(c1)OCO2)OCO3 | – | – | – | ·
C=C(C)CN(CC)C(=O)CSc1ccc(S(=O)(=O)N2CCN(Cc3ccccc3)CC2)cn1 | – | – | 69.4 | –
Cn1c(SCC(=O)Nc2ccccc2[N+](=O)[O-])nnc1C(F)(F)F | – | – | – | ·
O=C(COc1ccc(/C=N/NC(=O)c2cc3ccccc3o2)cc1Cl)Nc1ccccc1 | – | – | – | –
Clc1c(Cl)c(Cl)c2n[nH]nc2c1Cl | – | – | 79.2 | ·
Cc1noc(C)c1NC(=O)Nc1cccc2c1O[C@H](CN(C)Cc1ccccc1)[C@@H](C)CN([C@H](C)CO)C2=O | · | · | · | 96.5[16.7 µM]
Cc1nonc1OC(C)CNCCNc1ccc([N+](=O)[O-])cc1 (stereo not given) | · | · | · | –
Fc1cccc(Cn2cc(C(=S)N3CCOCC3)c3ccccc32)c1 | – | – | – | 176
Cc1ccc(/C=C/c2nnc(-c3ccccc3)o2)cc1 | – | – | – | –
OCC1CCCCN1C(=S)NCc1ccco1 (stereo not given) | – | – | 64 | ·
CCOc1ccc2nc3cc(N=Nc4ccc(N)nc4N)ccc3c(N)c2c1 | 56 | – | – | –
Cc1ccc2c(c1)C(=C(C#N)C#N)CCN2 | – | – | 39 | ·
CCCn1nnc(NC(=O)c2ccc([N+](=O)[O-])cc2Cl)n1 | – | – | – | –
O=C(NC1CCCc2ccccc21)c1cccc(Br)c1 (stereo not given) | – | – | – | ·
CCSc1nnc(NC(=O)CCNC(=O)c2ccccc2Cl)s1 | – | – | 115 | –
O=C(CCNC(=O)c1ccc(Br)cc1)NNC(=O)COc1ccccc1F | – | – | – | ·
CC(C)NC(=O)N(C)C[C@H]1Oc2ncc(C#Cc3ccccc3F)cc2C(=O)N([C@H](C)CO)C[C@H]1C | · | · | · | –
O=[N+]([O-])c1ccccc1S(=O)(=O)Nc1cccc(-c2ccc(N3CCCC3)nn2)c1 | – | – | – | –
C[C@@H]1CN([C@@H](C)CO)C(=O)c2cccc(NS(=O)(=O)c3ccc(Cl)cc3)c2O[C@@H]1CN(C)Cc1ccc(C(=O)Nc2ccccc2N)cc1 | · | · | · | 129.3[16.7 µM]
CCc1ccccc1N(CC(=O)NCCc1ccccc1)C(=O)CCC(=O)Nc1ccccn1 | – | – | 65.1 | –
SMILES | CAL PDZ FP-1 | PvdQ acylase | CAL PDZ FP-2 | miR-122 sensor
Cc1cc(=O)n2nc(N3CCC(C(=O)NCCc4ccc(Cl)cc4)CC3)sc2n1 | – | – | 68.3 | –
COCCNC(=O)C1CCCN(Cc2ccc(-c3ccccc3)cc2)CC1 (stereo not given) | · | · | · | –
O=C(/C=C/c1ccc([N+](=O)[O-])cc1)NNC(=O)C1CC1 | – | – | 74.1 | –
CCC1=Nc2cc(C(=O)NCc3ccco3)ccc2Sc2ccc(C)cc21 | – | – | · | 118.9
S=c1[nH]nc(-c2cc(-c3ccccc3)n[nH]2)n1/N=C/C=C/c1ccccc1 | – | – | – | –
CCOCCSc1nc2c(c(-c3cccs3)c1C#N)CC/C2=C/c1cccs1 | – | – | – | –
O=C(Nc1ccc(N2CCOCC2)c(S(=O)(=O)Nc2ccccc2Cl)c1)c1ccccc1 | – | – | – | ·
CCCCn1nnc(NC(=O)c2ccc([N+](=O)[O-])cc2Cl)n1 | – | – | 67 | –
COc1ccccc1N(CC(=O)N1CCCCCC1)S(=O)(=O)c1ccc(C)cc1 | – | – | – | –
COC(=O)C1=C(N)OC2=C(C(=O)CC(C)(C)C2)C1c1ccccc1OCC#N (stereo not given) | – | – | – | ·
COC(=O)[C@H](CC(C)C)NC(=O)NCCC1=CCCCC1 | – | – | 76 | ·
Cc1ccc(-c2nn3c(C)nnc3s2)cc1NC(=O)c1cccs1 | · | – | – | –
CN1C(=O)/C(=C\c2ccc(OC(=O)c3ccco3)cc2)SC1=S | – | – | 56.8 | –
COc1ccc(NC(=O)N(C)C[C@H]2Oc3ccc(NC(=O)Nc4ccc(C(F)(F)F)cc4)cc3CC(=O)N([C@@H](C)CO)C[C@H]2C)cc1 | · | · | · | 201[16.7 µM]
O=C(NCc1ccc(Cl)c(Cl)c1)c1cc(C2CCCCN2C(=O)C2CCCCC2)on1 (stereo not given) | · | · | · | –
O=S(=O)(Nc1ccc(N2CCOCC2)cc1)c1cc(Cl)ccc1Cl | – | – | – | 94.2
O=C(NNS(=O)(=O)c1ccccc1)c1ccccc1-n1cccc1 | – | – | 41 | –
Cn1cc(Cl)c(C(=O)N/N=C/c2ccc3c4c(cccc24)CC3)n1 | – | – | – | –
CC(C)OC(=O)/C(C#N)=C/c1ccc(-c2ccc(SC(F)F)cc2)o1 | – | – | – | ·
CCN(CC)S(=O)(=O)c1ccc(N2CCOCC2)c(NS(=O)(=O)c2ccc(C)c(C)c2)c1 | – | – | 88.6 | ·
O=C(CN1C(=O)CSc2ccc(C(F)(F)F)cc21)Nc1ccccc1 | – | – | · | –
COc1cc2c(cc1[N+](=O)[O-])-c1ccc([N+](=O)[O-])cc1C2 | · | · | · | –
CN(c1ccc(C(=O)NCc2ccccc2)cc1)S(C)(=O)=O | – | – | – | –
CCOC(=O)c1nc(C)n(-c2ccc(Cl)cc2)n1 | – | – | – | –
Cc1c(NC2(C#N)CCCC2)c(=O)n(-c2ccccc2)n1C | – | – | 78 | ·
SMILES | CAL PDZ FP-1 | PvdQ acylase | CAL PDZ FP-2 | miR-122 sensor
COc1cc(OC)c(N(C)S(=O)(=O)c2cccc(C(=O)OCC(=O)N3CCOCC3)c2)cc1Cl | – | – | 32.4 | –
CCOCC(=O)Nc1c(C(=O)N2CCN(c3ncccn3)CC2)oc2ccccc12 | – | – | – | 125.3
CC(C)(C)OC(=O)N1CCC(NC(=O)c2[nH]cnc2C(=O)Nc2cccc(Cl)c2)CC1 | – | – | 45.3 | –
COc1cccc(-c2cc(C(=O)NCc3ccco3)c3ccccc3n2)c1 | – | – | – | –
Cc1ccc(NC(=O)c2ccc(S(=O)(=O)N3CCOCC3)cc2)nc1 | – | – | – | 215.5
CSCCC(NC(=O)c1ccco1)C(=O)NCCc1ccc(Cl)cc1 (stereo not given) | – | – | 100.1 | –
COc1ccccc1-[n+]1c(C)cc(/C=C2\Sc3ccccc3N2C)cc1C | – | – | 52.7 | –
Cn1c(=O)n(CC(N)=O)c(=O)c2c1nc(Br)n2Cc1ccccc1 | – | – | – | –
COc1ccccc1CN(C)C(=O)c1cc(-c2cc(OC)c(OC)c(OC)c2)nc2ccccc12 | – | – | 58.0 | ·
CC(=O)Nc1ccc(NC(=O)CSc2nnc(NC(=O)c3ccco3)s2)cc1 | – | – | – | –
O=C(C=Cc1ccco1)c1cc(Cl)ccc1O | – | 45 | – | –
Cc1cccc(N2CC(O)(c3cccs3)[N+]3=C2CCCC3)c1C (stereo not given) | – | – | – | ·
CCOc1cc(C)c(S(=O)(=O)Nc2ccc3cn[nH]c3c2)cc1C | – | – | – | 124.0
O=C(COc1ccc(F)cc1)Nc1nc2c(s1)CCCC2 | – | – | – | –
CCSc1nc2nccnc2c(=O)[nH]1 | – | – | 96.3 | –
